Series [1] can be described thus: Oral bioavailability in Sprague-Dawley rat at 10 mg/kg by LC-MS/MS analysis. The series is classed as ADME, organism-based. Conditions: in vivo. The essentials:
(§1)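 Male SD rats, 8 weeks old, acclimatised at least 1 week; compound dissolved at 10 mg/2 mL in N-methyl-2-pyrrolidone/Tween80/water (1:2:7) by 5 min sonication, given 10 mg/kg by oral gavage at 2 mL/kg (n = 5). Heart-puncture blood drawn at 30 min and 3 h, plasma spun and stored at -70 °C. Samples mixed with carbamazepine internal standard in acetonitrile and assayed by LC-MS/MS.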

Series [2] in a line: MRT in Sprague-Dawley rat at 10 mg/kg, iv by LC-MS/MS analysis. The series is classed as ADME, organism-based. Conditions: in vivo. The essentials:
(§2)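 Male SD rats, 8 weeks old, given 10 mg/kg intravenously (n = 4). Plasma mixed with carbamazepine internal standard in acetonitrile, vortexed, centrifuged at 10,000×g, and the supernatant analysed by LC-MS/MS. Parameters reported as mean ± SD.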

Series [3] concerns the target Translocator protein (Mus musculus) (UniProt P50637). Description: Inhibition of TSPO in mouse HT22 cells assessed as protection against amyloid beta (1 to 42)-induced mitochondrial membrane potential loss by measuring recovery of ATP production at 5 uM preincubated for 10 mins followed by amyloid beta (1 to 42) addition measured after 7 hrs by luciferase reporter gene assay relative to control. The series is classed as cell-based. Also on record: scale not given: the % may be the effect or the level left. Conditions: HT-22. The essentials:
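HT22 cells at 7000 per well were given compound (5 µM) for 10 min at 37 °C, then Aβ1-42 (5 µM) or DMSO vehicle, and incubated 7 h. Cells were washed, lysed in 1% Triton X-100, and protein-equalised by BCA. ATP was measured by luciferin/luciferase luminescence and normalised to vehicle.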

Series [4] shares this target. Description: Inhibition of TSPO in mouse HT22 cells assessed as protection against amyloid beta (1 to 42)-induced mitochondrial membrane potential loss by measuring recovery of mitochondrial membrane potential at 5 uM preincubated for 10 mins followed by amyloid beta (1 to 42) addition measured every 1 hr for 3 hrs by JC1 staining based fluorescence assay relative to control. The series is classed as cell-based. Also on record: scale not given: the % may be the effect or the level left. Conditions: HT-22. In a few lines: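 HT22 cells at 30,000 per well were loaded with 7.5 µM JC-1 in phenol red-free Opti-MEM for 1 h 15 min at 37 °C, then washed. Cells were treated with compound (5 µM) and Aβ1-42 (5 µM); vehicle wells received DMSO. Green (485/535) and red (560/595) fluorescence were read hourly for 3 h. Recovery was normalised between Aβ-damaged (0%) and normal (100%) ratio.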

Series [5] is described as follows: Ratio of drug level in brain to plasma in Sprague-Dawley rat at 10 mg/kg, po at 2 hrs post dose by LC-MS/MS analysis. Particulars: brain and plasma, read-out: BPR. The series is classed as ADME, organism-based.
The target of series [6] is Voltage-gated inwardly rectifying potassium channel KCNH2 (Homo sapiens, UniProt Q12809). Description: Inhibition of human ERG expressed in CHOK1 cells by automated patch clamp method. The series is classed as cell-based, CHO-K1. For orientation: In patch-clamp work, channel activity is measured electrically.
Chain of Voltage-gated inwardly rectifying potassium channel KCNH2 (Q12809 whole entry): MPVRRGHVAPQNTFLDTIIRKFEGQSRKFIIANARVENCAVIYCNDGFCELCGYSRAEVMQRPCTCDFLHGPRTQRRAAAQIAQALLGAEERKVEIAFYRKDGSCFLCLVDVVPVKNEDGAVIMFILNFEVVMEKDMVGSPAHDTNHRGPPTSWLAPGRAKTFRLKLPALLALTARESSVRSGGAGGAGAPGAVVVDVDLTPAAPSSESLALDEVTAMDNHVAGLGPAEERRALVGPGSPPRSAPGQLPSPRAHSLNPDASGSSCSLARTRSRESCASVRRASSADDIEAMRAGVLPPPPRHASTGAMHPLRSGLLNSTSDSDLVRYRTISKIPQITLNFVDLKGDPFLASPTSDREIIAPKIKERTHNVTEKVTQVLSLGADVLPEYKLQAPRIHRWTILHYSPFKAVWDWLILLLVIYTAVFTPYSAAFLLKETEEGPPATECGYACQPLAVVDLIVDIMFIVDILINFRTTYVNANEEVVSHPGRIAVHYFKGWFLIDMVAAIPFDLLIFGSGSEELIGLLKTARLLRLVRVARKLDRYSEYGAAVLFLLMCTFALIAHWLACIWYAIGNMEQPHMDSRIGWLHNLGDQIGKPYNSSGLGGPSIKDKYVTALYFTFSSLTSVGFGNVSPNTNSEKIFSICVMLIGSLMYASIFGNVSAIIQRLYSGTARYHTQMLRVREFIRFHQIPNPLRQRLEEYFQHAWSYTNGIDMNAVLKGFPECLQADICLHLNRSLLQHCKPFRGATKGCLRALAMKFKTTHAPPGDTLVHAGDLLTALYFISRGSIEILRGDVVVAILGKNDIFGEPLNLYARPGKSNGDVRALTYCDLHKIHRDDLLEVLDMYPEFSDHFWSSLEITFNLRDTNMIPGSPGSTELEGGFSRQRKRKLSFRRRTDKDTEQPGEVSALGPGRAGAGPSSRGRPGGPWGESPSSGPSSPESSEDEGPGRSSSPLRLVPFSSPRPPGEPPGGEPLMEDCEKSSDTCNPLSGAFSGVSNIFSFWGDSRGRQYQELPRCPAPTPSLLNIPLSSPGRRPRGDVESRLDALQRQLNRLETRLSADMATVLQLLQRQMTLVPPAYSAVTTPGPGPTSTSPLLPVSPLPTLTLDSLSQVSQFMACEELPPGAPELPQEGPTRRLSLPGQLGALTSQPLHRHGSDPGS
The nature of series [7]: Auc (0 to infinity) in Sprague-Dawley rat at 10 mg/kg, iv by LC-MS/MS analysis. Also noted: dose 10 mg/kg, time infinity, route intravenous. The series is classed as ADME, organism-based. Particulars: in vivo. The essentials:
as §2

Another series addresses T1, CYP1A2 (Homo sapiens, UniProt P05177).
T1 sequence (P05177 whole entry): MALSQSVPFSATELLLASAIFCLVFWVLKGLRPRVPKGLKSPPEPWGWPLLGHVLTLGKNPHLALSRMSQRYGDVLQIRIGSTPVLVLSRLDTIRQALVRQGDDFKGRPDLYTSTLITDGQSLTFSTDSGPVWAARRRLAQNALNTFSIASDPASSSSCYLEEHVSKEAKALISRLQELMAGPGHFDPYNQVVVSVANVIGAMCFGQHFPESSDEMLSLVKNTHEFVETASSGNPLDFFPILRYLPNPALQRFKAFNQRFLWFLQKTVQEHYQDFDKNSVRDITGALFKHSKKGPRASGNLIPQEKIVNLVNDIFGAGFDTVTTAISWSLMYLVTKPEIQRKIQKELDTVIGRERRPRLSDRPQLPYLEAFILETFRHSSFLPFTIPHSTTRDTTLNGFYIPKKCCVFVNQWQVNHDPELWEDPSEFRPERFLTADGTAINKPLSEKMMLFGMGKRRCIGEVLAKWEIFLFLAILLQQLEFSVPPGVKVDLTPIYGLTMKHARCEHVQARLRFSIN
Description: Inhibition of recombinant human CYP1A2 expressed in baculosomes coexpressing rabbit NADPH-P450 reudctase assessed as residual activity at 10 uM preincubated for 5 mins followed by substrate and NADP+ addition measured after 20 mins by fluorescence assay relative to control. The series is classed as ADME. Conditions: read-out: Activity. In a few lines:
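Vivid CYP450 kit: recombinant human CYP isozyme in Baculosomes with rabbit NADPH-P450 reductase, plus regeneration system (3.3 mM glucose-6-phosphate, 0.3 U/mL G6PDH in 100 mM potassium phosphate, pH 8.0). Mixture preincubated with sample for 5 min at 37 °C. Vivid substrate and 0.1 mM NADP+ were then added, and remaining activity read by fluorescence after 20 min.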

Series [8] can be described thus: Terminal half life in Sprague-Dawley rat at 10 mg/kg, po by LC-MS/MS analysis. The series is classed as ADME, organism-based. Conditions: in vivo, read-out: beta t1/2. The essentials:
as §1

The results in this text go back to ChEMBL document CHEMBL3877298, “Discovery of benzimidazole derivatives as modulators of mitochondrial function: A potential treatment for Alzheimer's disease” (Eur J Med Chem, 2017).

Chain of Translocator protein (Mus musculus) (P50637 whole entry, looked up): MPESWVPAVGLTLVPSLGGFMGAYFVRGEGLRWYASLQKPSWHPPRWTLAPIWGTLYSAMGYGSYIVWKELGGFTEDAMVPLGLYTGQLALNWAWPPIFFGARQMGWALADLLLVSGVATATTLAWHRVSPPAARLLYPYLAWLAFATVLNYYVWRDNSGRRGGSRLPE

The bioavailability is dose-corrected exposure relative to a reference, in per cent. In general, MRT refers to the average time that molecules of a dose stay in the body. As usually defined, the IC50 is the midpoint of a concentration-inhibition curve. By AUC(0-inf) is commonly meant total exposure, with the tail of the curve extrapolated. In the case of `Cc1ccc(C(C)C)cc1NC(=O)Cn1c(Cc2c(Cl)cccc2Cl)nc2ccccc21`, the bioavailability in [1] turned out to be 3.7%. In series [2], this compound gave an MRT of 1.12 h. The Activity in series [3] is 95%; in series [4], 74%. For the same compound, the Kp at 2 h in series [5] is 1.02. Besides, the IC50 in series [6] was over 100 µM. The AUC(0-inf) in [7] is 1850 ng·h/mL. For the same compound, at CYP1A2, the activity at 20 min, 10 µM amounted to 108%. Further, in [8], the half-life is 1.49 h.
